In brackets after ≈: the same amount, converted by molar mass.
Key:
Escherichia coli = assay: Antibacterial activity against Escherichia coli ATCC […]; format: functional
In short: (§1)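 MICs were determined by broth microdilution following NCCLS guidelines. The test panel includes erythromycin-susceptible strains and erythromycin-resistant strains with constitutive or inducible MLSB phenotypes or with efflux resistance.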

Enterococcus faecalis = assay: Antibacterial activity against Enterococcus faecalis ATCC 29212; format: functional; in short: as §1
Haemophilus influenzae = assay: Antibacterial activity against Haemophilus influenzae ATCC 49247; format: functional; in short: as §1
Streptococcus pneumoniae = assay: Antibacterial activity against Streptococcus pneumoniae PSCB-0541; format: functional; in short: as §1
Staphylococcus aureus [1] = assay: Antibacterial activity against Staphylococcus aureus ATCC 13709; format: functional; in short: as §1
Staphylococcus aureus [2] = assay: Antibacterial activity against Staphylococcus aureus PSCB-0330; format: functional; in short: as §1
Streptococcus pyogenes [3] = assay: Antibacterial activity against Streptococcus pyogenes PSCB-0543; format: functional; in short: as §1
Streptococcus pyogenes [4] = assay: Antibacterial activity against Streptococcus pyogenes PSCB-0545; format: functional; in short: as §1
Staphylococcus aureus [5] = assay: Antibacterial activity against Staphylococcus aureus PSCB-0331; format: functional; in short: as §1
Staphylococcus aureus [6] = assay: Antibacterial activity against Staphylococcus aureus PSCB-0538; format: functional; in short: as §1
[7] = Tmax in brain of mice at the oral dose of 50 mg/kg; format: ADME, organism-based; parameters: dose 50 mg/kg, route oral; details: mouse
[8] = Tmax in kidney of mice at the oral dose of 50 mg/kg; format: ADME, organism-based; parameters: dose 50 mg/kg, route oral; details: mouse
[9] = Tmax in liver of mice at the oral dose of 50 mg/kg; format: ADME, organism-based; parameters: dose 50 mg/kg, route oral; details: mouse
[10] = Tmax in lungs of mice at the oral dose of 50 mg/kg; format: ADME, organism-based, Lung; parameters: dose 50 mg/kg, route oral; details: mouse
[11] = Tmax in spleen of mice at the oral dose of 50 mg/kg; format: ADME, organism-based; parameters: dose 50 mg/kg, route oral; details: mouse
Mus musculus [12] = assay: T2 in kidney of mice at the oral dose of 50 mg/kg; format: ADME, organism-based; parameters: dose 50 mg/kg, route oral; details: in vivo
Mus musculus [13] = assay: T2 in liver of mice at the oral dose of 50 mg/kg; format: ADME, organism-based; parameters: dose 50 mg/kg, route oral; details: in vivo
Mus musculus [14] = assay: T2 in lungs of mice at the oral dose of 50 mg/kg; format: ADME, organism-based, Lung; parameters: dose 50 mg/kg, route oral; details: in vivo
[15] = Cmax in spleen of mice at the oral dose of 50 mg/kg; format: ADME, organism-based; parameters: dose 50 mg/kg, route oral; details: mouse
Mus musculus [16] = assay: C2 in kidney of mice at the oral dose of 50 mg/kg; format: ADME, organism-based; parameters: dose 50 mg/kg, route oral; details: in vivo
Mus musculus [17] = assay: C2 in liver of mice at the oral dose of 50 mg/kg; format: ADME, organism-based; parameters: dose 50 mg/kg, route oral; details: in vivo
Mus musculus [18] = assay: C2 in lungs of mice at the oral dose of 50 mg/kg; format: ADME, organism-based, Lung; parameters: dose 50 mg/kg, route oral; details: in vivo
Mus musculus [19] = assay: C2 in spleen of mice at the oral dose of 50 mg/kg; format: ADME, organism-based; parameters: dose 50 mg/kg, route oral; details: in vivo
[20] = Cmax in kidney of mice at the oral dose of 50 mg/kg; format: ADME, organism-based; parameters: dose 50 mg/kg, route oral; details: mouse
[21] = Cmax in liver of mice at the oral dose of 50 mg/kg; format: ADME, organism-based; parameters: dose 50 mg/kg, route oral; details: mouse
[22] = Cmax in lungs of mice at the oral dose of 50 mg/kg; format: ADME, organism-based, Lung; parameters: dose 50 mg/kg, route oral; details: mouse
Mus musculus [23] = assay: T2 in spleen of mice at the oral dose of 50 mg/kg; format: ADME, organism-based; parameters: dose 50 mg/kg, route oral; details: in vivo

Row | MIC (Escherichia coli) | MIC (Enterococcus faecalis) | MIC (Haemophilus influenzae) | MIC (Streptococcus pneumoniae) | MIC (Staphylococcus aureus [1]) | MIC (Staphylococcus aureus [2]) | MIC (Streptococcus pyogenes [3]) | MIC (Streptococcus pyogenes [4]) | MIC (Staphylococcus aureus [5]) | MIC (Staphylococcus aureus [6]) | SMILES | also measured
1 | > 128 µg/mL | 1 µg/mL (≈ 1.19 µM) | 4 µg/mL (≈ 4.75 µM) | 2 µg/mL (≈ 2.38 µM) | 0.5 µg/mL (≈ 0.594 µM) | > 128 µg/mL | 0.5 µg/mL (≈ 0.594 µM) | 1 µg/mL (≈ 1.19 µM) | 0.25 µg/mL (≈ 0.297 µM) | 0.25 µg/mL (≈ 0.297 µM) | CCOC(=O)/C=C/C[C@H]1C[C@@H](C)C(=O)/C=C/C(C)=C/[C@H](COC2OC(C)C(O)C(OC)C2OC)[C@@H](CC)OC(=O)C[C@@H](O)[C@H](C)[C@H]1OC1OC(C)C(O)C(N(C)C)C1O (some centres not stated) | 
2 | > 128 µg/mL | 8 µg/mL (≈ 10.4 µM) | 128 µg/mL (≈ 166 µM) | 4 µg/mL (≈ 5.2 µM) | 8 µg/mL (≈ 10.4 µM) | > 128 µg/mL | 64 µg/mL (≈ 83.1 µM) | 16 µg/mL (≈ 20.8 µM) | 32 µg/mL (≈ 41.6 µM) | 8 µg/mL (≈ 10.4 µM) | CC[C@H]1OC(=O)CC(=O)[C@H](C)[C@@H](O[C@@H]2O[C@@H](C)[C@@H](O)[C@@H](N(C)C)[C@H]2O)[C@H]2C[C@H](O)[C@@](C)(C2)C(=O)/C=C/C(C)=C/[C@@H]1CO[C@@H]1O[C@@H](C)[C@@H](O)[C@@H](OC)[C@@H]1OC | 
3 | > 128 µg/mL | 8 µg/mL (≈ 10.4 µM) | > 128 µg/mL | 8 µg/mL (≈ 10.4 µM) | 8 µg/mL (≈ 10.4 µM) | > 128 µg/mL | 32 µg/mL (≈ 41.6 µM) | 4 µg/mL (≈ 5.2 µM) | 32 µg/mL (≈ 41.6 µM) | 16 µg/mL (≈ 20.8 µM) | CC[C@H]1O/C(O)=C/C(=O)[C@H](C)[C@@H](OC2OC(C)C(O)C(N(C)C)C2O)[C@@H](CC=O)C[C@@H](C)C(=O)/C=C/C(C)=C/[C@@H]1COC1OC(C)C(O)C(OC)C1OC (some centres not stated) | 
4 | 128 µg/mL (≈ 158 µM) | 1 µg/mL (≈ 1.23 µM) | 4 µg/mL (≈ 4.93 µM) | 2 µg/mL (≈ 2.46 µM) | 0.25 µg/mL (≈ 0.308 µM) | 128 µg/mL (≈ 158 µM) | 0.5 µg/mL (≈ 0.616 µM) | 0.5 µg/mL (≈ 0.616 µM) | 0.5 µg/mL (≈ 0.616 µM) | 0.25 µg/mL (≈ 0.308 µM) | CC[C@H]1OC(=O)C[C@@H](O)[C@H](C)[C@@H](OC2OC(C)C(O)C(N(C)C)C2O)[C@@H](C/C=C/C(C)=O)C[C@@H](C)C(=O)/C=C/C(C)=C/[C@@H]1COC1OC(C)C(O)C(OC)C1OC (some centres not stated) | Tmax [7]: 0 h; Tmax [8]: 2 h; Tmax [9]: 2 h; Tmax [10]: 2 h; Tmax [11]: 0.5 h; T2 (Mus musculus [12]): 4 h; T2 (Mus musculus [13]): 4 h; T2 (Mus musculus [14]): 0.5 h; Cmax [15]: 7970 ng/g; C2 (Mus musculus [16]): 4.58 µg/g; C2 (Mus musculus [17]): 24.43 µg/g; C2 (Mus musculus [18]): 10.24 µg/g; C2 (Mus musculus [19]): 7 µg/g; Cmax [20]: 14300 ng/g; Cmax [21]: 33300 ng/g; Cmax [22]: 10400 ng/g; T2 (Mus musculus [23]): 2 h
5 | > 128 µg/mL | 16 µg/mL (≈ 20.8 µM) | 64 µg/mL (≈ 83.1 µM) | 32 µg/mL (≈ 41.6 µM) | 32 µg/mL (≈ 41.6 µM) | > 128 µg/mL | 64 µg/mL (≈ 83.1 µM) | 32 µg/mL (≈ 41.6 µM) | 64 µg/mL (≈ 83.1 µM) | 32 µg/mL (≈ 41.6 µM) | CC[C@H]1OC(=O)CC2(O)C(C=O)[C@@H](C[C@@H](C)C(=O)/C=C/C(C)=C/[C@@H]1CO[C@@H]1O[C@@H](C)[C@@H](O)[C@@H](OC)[C@@H]1OC)[C@H](O[C@@H]1O[C@@H](C)[C@@H](O)[C@@H](N(C)C)[C@H]1O)[C@H]2C (some centres not stated) | 

The remaining lines, values behind:

Row | SMILES | MIC (Escherichia coli) | MIC (Enterococcus faecalis) | MIC (Haemophilus influenzae) | MIC (Streptococcus pneumoniae) | MIC (Staphylococcus aureus [1]) | MIC (Staphylococcus aureus [2]) | MIC (Streptococcus pyogenes [3]) | MIC (Streptococcus pyogenes [4]) | MIC (Staphylococcus aureus [5]) | MIC (Staphylococcus aureus [6]) | also measured
6 | CC[C@H]1OC(=O)C[C@@H](O)[C@H](C)[C@@H](OC2OC(C)C(OC3CC(C)(O)C(O)C(C)O3)C(N(C)C)C2O)[C@@H](CC=O)C[C@@H](C)C(=O)CCC(C)C[C@@H]1COC1OC(C)C(O)C(OC)C1OC (some centres not stated) | 64 µg/mL (≈ 69.6 µM) | 16 µg/mL (≈ 17.4 µM) | 64 µg/mL (≈ 69.6 µM) | 8 µg/mL (≈ 8.69 µM) | 2 µg/mL (≈ 2.17 µM) | 64 µg/mL (≈ 69.6 µM) | 64 µg/mL (≈ 69.6 µM) | 1 µg/mL (≈ 1.09 µM) | 2 µg/mL (≈ 2.17 µM) | 4 µg/mL (≈ 4.35 µM) | 
7 | CCOC(=O)/C=C/C[C@H]1C[C@@H](C)C(=O)/C=C/C(C)=C/[C@H](COC2OC(C)C(O)C(OC)C2OC)[C@@H](CC)OC(=O)C[C@@H](NN(C(=O)OCC)C(=O)OCC)[C@H](C)[C@H]1OC1OC(C)C(O)C(N(C)C)C1O (some centres not stated) | 128 µg/mL (≈ 128 µM) | 64 µg/mL (≈ 64 µM) | 128 µg/mL (≈ 128 µM) | 32 µg/mL (≈ 32 µM) | 4 µg/mL (≈ 4 µM) | 128 µg/mL (≈ 128 µM) | 32 µg/mL (≈ 32 µM) | 16 µg/mL (≈ 16 µM) | 32 µg/mL (≈ 32 µM) | 64 µg/mL (≈ 64 µM) | 
8 | CC[C@H]1OC(=O)CC(=O)[C@H](C)[C@@H](O[C@@H]2O[C@@H](C)[C@@H](O)[C@@H](N(C)C)[C@H]2O)[C@H]2C[C@@H](O)[C@](C)(C2)C(=O)/C=C/C(C)=C/[C@@H]1CO[C@@H]1O[C@@H](C)[C@@H](O)[C@@H](OC)[C@@H]1OC | > 128 µg/mL | 4 µg/mL (≈ 5.2 µM) | 128 µg/mL (≈ 166 µM) | 8 µg/mL (≈ 10.4 µM) | 8 µg/mL (≈ 10.4 µM) | > 128 µg/mL | 64 µg/mL (≈ 83.1 µM) | 16 µg/mL (≈ 20.8 µM) | 32 µg/mL (≈ 41.6 µM) | 4 µg/mL (≈ 5.2 µM) | 
9 | CC[C@H]1OC(=O)C[C@@H](O)[C@H](C)[C@@H](OC2OC(C)C(O)C(N(C)C)C2O)[C@@H](C/C=C/C(=O)OC)C[C@@H](C)C(=O)/C=C/C(C)=C/[C@@H]1COC1OC(C)C(O)C(OC)C1OC (some centres not stated) | > 128 µg/mL | 0.5 µg/mL (≈ 0.604 µM) | 16 µg/mL (≈ 19.3 µM) | 2 µg/mL (≈ 2.42 µM) | 0.5 µg/mL (≈ 0.604 µM) | > 128 µg/mL | 0.5 µg/mL (≈ 0.604 µM) | 0.5 µg/mL (≈ 0.604 µM) | 0.5 µg/mL (≈ 0.604 µM) | 0.5 µg/mL (≈ 0.604 µM) | 
10 | CC[C@H]1OC(=O)C[C@@H](OC(C)=O)[C@H](C)[C@@H](OC2OC(C)C(O)C(N(C)C)C2O)[C@@H](CC=O)C[C@@H](C)C(=O)/C=C/C(C)=C/[C@@H]1COC1OC(C)C(O)C(OC)C1OC (some centres not stated) | > 128 µg/mL | 8 µg/mL (≈ 9.83 µM) | 32 µg/mL (≈ 39.3 µM) | 2 µg/mL (≈ 2.46 µM) | 1 µg/mL (≈ 1.23 µM) | > 128 µg/mL | 2 µg/mL (≈ 2.46 µM) | 2 µg/mL (≈ 2.46 µM) | 2 µg/mL (≈ 2.46 µM) | 8 µg/mL (≈ 9.83 µM) | 
11 | CC[C@H]1OC(=O)C[C@@H](O)[C@H](C)[C@@H](OC2OC(C)C(O)C(N(C)C)C2O)[C@@H](CC=O)C[C@@H](C)C(=O)CCC(C)C[C@@H]1COC1OC(C)C(O)C(OC)C1OC (some centres not stated) | 128 µg/mL (≈ 165 µM) | 32 µg/mL (≈ 41.2 µM) | 64 µg/mL (≈ 82.5 µM) | 2 µg/mL (≈ 2.58 µM) | 1 µg/mL (≈ 1.29 µM) | 128 µg/mL (≈ 165 µM) | 1 µg/mL (≈ 1.29 µM) | 1 µg/mL (≈ 1.29 µM) | 2 µg/mL (≈ 2.58 µM) | 2 µg/mL (≈ 2.58 µM) | 

Reference: ChEMBL document CHEMBL1148383, “Semisynthetic macrolide antibacterials derived from tylosin. Synthesis and structure-activity relationships of novel desmycosin analogues” (J Med Chem, 2004)
